# Source: ChEMBL document CHEMBL1124727, “Neuronal mapping of the heart with 6-[18F]fluorometaraminol” (1990)
# Tests used:
# Rattus norvegicus [1] = assay: Neuronal selectivity expressed as Concentration in spleen after iv administration in rat, pretreated with 6-hydroxydopamine (control = 1.88+/-0.25); format: functional, organism-based
# Rattus norvegicus [2] = assay: Neuronal selectivity expressed as Concentration in blood after iv administration in rat, pretreated with 6-hydroxydopamine (control = 0.062+/-0.012); format: functional, organism-based
# Rattus norvegicus [3] = assay: Neuronal selectivity expressed as Concentration in left atrium after iv administration in rat, pretreated with 6-hydroxydopamine (control = 5.26+/-0.43); format: functional, organism-based; conditions: Cardiac atrium
# Rattus norvegicus [4] = assay: Neuronal selectivity expressed as Concentration in left ventricle after iv administration in rat, pretreated with 6-hydroxydopamine (control = 5.38+/-0.39); format: functional, organism-based; conditions: Heart left ventricle
# Rattus norvegicus [5] = assay: Neuronal selectivity expressed as Concentration in right atrium after iv administration in rat, pretreated with 6-hydroxydopamine (control = 5.19+/-0.14); format: functional, organism-based; conditions: Cardiac atrium
# Rattus norvegicus [6] = assay: Neuronal selectivity expressed as Concentration in right ventricle after iv administration in rat, pretreated with 6-hydroxydopamine (control = 6.10+/-0.45); format: functional, organism-based; conditions: Heart right ventricle
# Canis familiaris [7] = species: Canis familiaris; assay: Concentration of Endogenous NE and FMR from Midbasal Slices of Phenol-Treated Canine in anterior wall; format: functional, organism-based; conditions: Canis lupus familiaris
# Outline: (§1)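 Phenol-painted (88% phenol in ethanol, epicardial LV anterior wall near LAD) dogs, 4–7 days post surgery; sacrificed 1 h after iv FMR by pentobarbital/KCl overdose. Midbasal LV slices cut into radial segments, gamma counted; homogenized in cold 0.4 M perchloric acid, NE by HPLC-fluorescence. FMR normalized to highest-activity segment = 100%. Three lowest contiguous segments per slice averaged versus opposed segments; Student's t test.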
# Canis familiaris [8] = species: Canis familiaris; assay: Concentration of Endogenous NE and FMR from Midbasal Slices of Phenol-Treated Canine in posterior wall; format: functional, organism-based; conditions: Canis lupus familiaris; outline: as §1
# Rattus norvegicus [9] = assay: Neuronal selectivity expressed as Concentration in blood after iv administration in rat, pretreated with 6-hydroxydopamine (control = 0.065+/-0.005); format: functional, organism-based; conditions: tested as the 3H-labelled form
# Rattus norvegicus [10] = assay: Neuronal selectivity expressed as Concentration in spleen after iv administration in rat, pretreated with 6-hydroxydopamine (control = 0.85+/-0.005); format: functional, organism-based; conditions: tested as the 3H-labelled form
# Rattus norvegicus [11] = assay: Neuronal selectivity expressed as Concentration in left atrium after iv administration in rat, pretreated with 6-hydroxydopamine (control =4.75+/-0.28); conditions: Cardiac atrium, tested as the 3H-labelled form
# Rattus norvegicus [12] = assay: Neuronal selectivity expressed as Concentration in rigt atrium after iv administration in rat, pretreated with 6-hydroxydopamine (control = 4.86+/-0.68); conditions: Cardiac atrium, tested as the 3H-labelled form
# Rattus norvegicus [13] = assay: Neuronal selectivity expressed as Concentration in left ventricle after iv administration in rat, pretreated with 6-hydroxydopamine (control = 4.10+/-0.23); conditions: Heart left ventricle, tested as the 3H-labelled form
# Rattus norvegicus [14] = assay: Neuronal selectivity expressed as Concentration in right ventricle after iv administration in rat, pretreated with 6-hydroxydopamine (control = 4.86+/-0.24); conditions: Heart right ventricle, tested as the 3H-labelled form
# Canis familiaris [15] = assay: Tissue concentration in dog blood 24 hr after iv administration; format: functional, Canis lupus familiaris
# Outline: (§2)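 Dogs (one to three per time point) received bolus cephalic vein injection of 92–100 μCi ³H tracer in 2.0 mL sterile acetate buffer pH 4.5; sacrificed 30 min or 24 h later by iv sodium pentobarbital. Duplicate organ samples oxidized and liquid-scintillation counted with background/efficiency correction; % kg dose/g ± SEM; heart ratio uses left ventricle/blood.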
# Canis familiaris [16] = assay: Tissue concentration in dog heart 0.5 hr after iv administration; format: functional, Canis lupus familiaris; outline: as §2
# Canis familiaris [17] = assay: Tissue concentration in dog heart 24 hr after iv administration; format: functional, Canis lupus familiaris; outline: as §2
# Canis familiaris [18] = assay: Tissue concentration in dog left ventricle to blood ratio 0.5 hr after iv administration; format: functional, Canis lupus familiaris; outline: as §2
# Canis familiaris [19] = assay: Tissue concentration in dog liver 24 hr after iv administration; format: functional, Canis lupus familiaris; outline: as §2
# Canis familiaris [20] = assay: Tissue concentration in dog lung 0.5 hr after iv administration; format: functional, Canis lupus familiaris; outline: as §2
# Canis familiaris [21] = assay: Tissue concentration in dog lung 24 hr after iv administration; format: functional, Canis lupus familiaris; outline: as §2
# Canis familiaris [22] = assay: Tissue concentration in dog spleen 0.5 hr after iv administration; format: functional, Canis lupus familiaris; outline: as §2
# Canis familiaris [23] = assay: Tissue concentration in dog spleen 24 hr after iv administration; format: functional, Canis lupus familiaris; outline: as §2
# Rattus norvegicus [24] = species: Rattus norvegicus; assay: Percente change in thallium-201 concentration in left atrium of sympathectomized rat, pretreated with 6-hydroxydopamine; format: functional, Cardiac atrium
# Outline: (§3)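 Female Sprague-Dawley rats (200–300 g) given 6-hydroxydopamine HBr 100 mg/kg ip, freshly made in saline, 5 days before tracer; controls got vehicle. Thallium-201 (23–28 μCi) iv via femoral vein; decapitated 90 min later; tissue radioactivity counted; N = 6. Value is % change in treated versus control tissue concentration.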
# Rattus norvegicus [25] = species: Rattus norvegicus; assay: Percent change in thallium-201 concentration in left ventricle of sympathectomized rat, pretreated with 6-hydroxydopamine; format: functional, Heart left ventricle
# Outline: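 Blood-perfusion check in rats under same 6-hydroxydopamine protocol (100 mg/kg ip, 5 days before tracer): thallium-201 23–28 μCi iv via femoral vein, decapitation 90 min later, N = 6; percent change in tissue radioactivity of treated versus control rats.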
# Rattus norvegicus [26] = species: Rattus norvegicus; assay: Percent change in thallium-201 concentration in right atrium of sympathectomized rat, pretreated with 6-hydroxydopamine; format: functional, Cardiac atrium; outline: as §3
# Rattus norvegicus [27] = species: Rattus norvegicus; assay: Percent change in thallium-201 concentration in spleen of sympathectomized rat, pretreated with 6-hydroxydopamine; format: functional
# Canis familiaris [28] = assay: Tissue concentration in dog left ventricle to blood ratio 24 hr after iv administration; format: functional, Canis lupus familiaris; outline: as §2
# Rattus norvegicus [29] = species: Rattus norvegicus; assay: Percent change in [3H]metaraminol concentration in blood of sympathectomized rat, pretreated with 6-hydroxydopamine
# Rattus norvegicus [30] = species: Rattus norvegicus; assay: Percent change in [3H]metaraminol concentration in right ventricle of sympathectomized rat, pretreated with 6-hydroxydopamine
# Canis familiaris [31] = assay: Tissue concentration in dog blood 0.5 hr after iv administration; format: functional, Canis lupus familiaris
# Outline: (§4)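 Dogs given ³H tracer (92–100 μCi) as iv cephalic-vein bolus in 2.0 mL sterile acetate buffer pH 4.5; 1–3 dogs per time point. Killed 30 min (or 24 h) later by iv pentobarbital; duplicate tissue samples oxidized and liquid-scintillation counted with background and efficiency correction. Expressed as % kg dose/g; ratio = left ventricle to blood.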
# Canis familiaris [32] = assay: Tissue concentration in dog liver 0.5 hr after iv administration; format: functional, Canis lupus familiaris; outline: as §4
compound,measurement,setting,value
C[C@H](N)[C@H](O)c1cccc(O)c1 (stereo in doubt; form 2),Concentration,Rattus norvegicus [1],0.46 % dose g-1
same,Concentration,Rattus norvegicus [2],0.158 % dose g-1
same,Concentration,Rattus norvegicus [3],0.75 % dose g-1
same,Concentration,Rattus norvegicus [4],1.05 % dose g-1
same,Concentration,Rattus norvegicus [5],0.86 % dose g-1
same,Concentration,Rattus norvegicus [6],1.32 % dose g-1
NC[C@H](O)c1ccc(O)c(O)c1,Concentration,Canis familiaris [7],303 ng/g
same,Concentration,Canis familiaris [8],1460 ng/g
same,Concentration,Rattus norvegicus [9],0.052 % dose g-1
same,Concentration,Rattus norvegicus [10],0.25 % dose g-1
same,Concentration,Rattus norvegicus [11],0.39 % dose g-1
same,Concentration,Rattus norvegicus [12],0.29 % dose g-1
same,Concentration,Rattus norvegicus [13],0.6 % dose g-1
same,Concentration,Rattus norvegicus [14],0.41 % dose g-1
C[C@H](N)[C@H](O)c1cccc(O)c1 (stereo in doubt; form 2) [METARAMINOL],[3H] concentration,Canis familiaris [15],0.009 % kg dose g-1
same,[3H] concentration,Canis familiaris [16],0.72 % kg dose g-1
same,[3H] concentration,Canis familiaris [17],0.51 % kg dose g-1
same,[3H] concentration,Canis familiaris [18],24
same,[3H] concentration,Canis familiaris [19],0.17 % kg dose g-1
same,[3H] concentration,Canis familiaris [20],0.13 % kg dose g-1
same,[3H] concentration,Canis familiaris [21],0.05 % kg dose g-1
same,[3H] concentration,Canis familiaris [22],0.88 % kg dose g-1
same,[3H] concentration,Canis familiaris [23],0.73 % kg dose g-1
same,Change,Rattus norvegicus [24],-86%
same,Change,Rattus norvegicus [25],-86%
same,Change,Rattus norvegicus [26],-83%
same,Change,Rattus norvegicus [27],-76%
same,[3H] concentration,Canis familiaris [28],57
same,Change,Rattus norvegicus [29],155%
same,Change,Rattus norvegicus [30],-80%
C[C@H](N)[C@H](O)c1cccc(O)c1 (stereo in doubt; form 1) [METARAMINOL],[3H] concentration,Canis familiaris [31],0.03 % kg dose g-1
same,[3H] concentration,Canis familiaris [15],0.008 % kg dose g-1
same,[3H] concentration,Canis familiaris [16],0.55 % kg dose g-1
same,[3H] concentration,Canis familiaris [17],0.59 % kg dose g-1
same,[3H] concentration,Canis familiaris [18],18
same,[3H] concentration,Canis familiaris [32],0.42 % kg dose g-1
same,[3H] concentration,Canis familiaris [19],0.13 % kg dose g-1
same,[3H] concentration,Canis familiaris [20],0.2 % kg dose g-1
same,[3H] concentration,Canis familiaris [21],0.03 % kg dose g-1
same,[3H] concentration,Canis familiaris [22],0.81 % kg dose g-1
same,[3H] concentration,Canis familiaris [23],0.5 % kg dose g-1
same,[3H] concentration,Canis familiaris [28],74
